Experimental findings from ChEMBL document CHEMBL1138835, “Inhibitors of multiple mutants of Plasmodium falciparum dihydrofolate reductase and their antimalarial activities” (J Med Chem, 2004) are described below.

Experiment [1] deals with Bifunctional dihydrofolate reductase-thymidylate synthase (Plasmodium falciparum K1, UniProt P13922, C59R/I164L/S108N). Put plainly: Binding affinity towards mutant dihydrofolate reductase (C59R+S108N+I164L DHFR) of Plasmodium falciparum.
Experiment [2] deals with Bifunctional dihydrofolate reductase-thymidylate synthase (Plasmodium falciparum K1), P13922 [UNDEFINED MUTATION]. Nature of the experiment: Ratio of binding affinity for mutant (N51I+C59R+S108N+I164L) to that of wild type dihydrofolate reductase. The gist of the method:
(§1)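 Each ratio is Ki for the mutant PfDHFR divided by Ki for wild-type PfDHFR. The recombinant enzymes were expressed in E. coli BL21(DE3)pLysS and purified on methotrexate-Sepharose. Ki was derived assuming inhibitors compete with substrate binding.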

The target of experiment [3] is Bifunctional dihydrofolate reductase-thymidylate synthase (Plasmodium falciparum K1) (UniProt P13922). Put plainly: Ratio of binding affinity for mutant (N51I+C59R+S108N) to that of wild type dihydrofolate reductase. In short, it runs like this:
as §1

Experiment [4] deals with Bifunctional dihydrofolate reductase-thymidylate synthase (Plasmodium falciparum K1), P13922 [UNDEFINED MUTATION]. Put plainly: Ratio of binding affinity for mutant (C59R+S108N+I164L) to that of wild type dihydrofolate reductase. In short, it runs like this:
as §1

Experiment [5] has as its target Bifunctional dihydrofolate reductase-thymidylate synthase (Plasmodium falciparum K1, UniProt P13922, C59R/N51I/S108N). Put plainly: Binding affinity towards mutant dihydrofolate reductase (N51I+C59R+S108N DHFR) of Plasmodium falciparum.
Experiment [6] addresses Bifunctional dihydrofolate reductase-thymidylate synthase (Plasmodium falciparum K1, UniProt P13922, C59R/I164L/N51I/S108N). Nature of the experiment: Binding affinity towards mutant dihydrofolate reductase (N51I+C59R+S108N+I164L DHFR) of Plasmodium falciparum.
The target in experiment [7] is Bifunctional dihydrofolate reductase-thymidylate synthase (Plasmodium falciparum K1, UniProt P13922). Put plainly: Binding affinity towards wild-type dihydrofolate reductase of Plasmodium falciparum.
Experiment [8] has as its system Vero. Nature of the experiment: Relative antiplasmodial activity to cytotoxicity in Plasmodium falciparum TM4/8.2 infected Vero cells. The format is functional.
For experiment [9], the system named is KB. Put plainly: Relative antiplasmodial activity to cytotoxicity in Plasmodium falciparum V1/S infected KB cells. The format is functional.
In experiment [10] the test system is Vero. Put plainly: Relative antiplasmodial activity to cytotoxicity in Plasmodium falciparum Csl-2 infected Vero cells. In kind it is functional.
Experiment [11] concerns BC. Nature of the experiment: Relative antiplasmodial activity to cytotoxicity in Plasmodium falciparum TM4/8.2 infected BC cells. The format is functional.
The test system of experiment [12] is Vero. Put plainly: Relative antiplasmodial activity to cytotoxicity in Plasmodium falciparum V1/S infected Vero cells. In kind it is functional.
Experiment [13] has as its system KB. Put plainly: Relative antiplasmodial activity to cytotoxicity in Plasmodium falciparum Csl-2 infected KB cells. In kind it is functional.
The subject of experiment [14] is KB. Nature of the experiment: Relative antiplasmodial activity to cytotoxicity in Plasmodium falciparum TM4/8.2 infected KB cells. In kind it is functional.
Experiment [15] relates to BC. Nature of the experiment: Relative antiplasmodial activity to cytotoxicity in Plasmodium falciparum Csl-2 infected BC cells. In kind it is functional.
Experiment [16] has as its system BC. Nature of the experiment: In vitro cytotoxicity against BC cell line. To be noted: Homo sapiens.
Experiment [17] relates to KB. Put plainly: In vitro cytotoxicity against Plasmodium falciparum infected KB cell line. The format is functional, cell-based. To be noted: Homo sapiens. In short, it runs like this:
(§2)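 Cytotoxicity (IC50, μM) run against three mammalian lines: Vero (African green monkey kidney fibroblasts), KB (human epidermoid carcinoma) and BC (human breast cancer). Testing followed the Skehan et al. protocol.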

The target of experiment [18] is Bifunctional dihydrofolate reductase-thymidylate synthase (Plasmodium falciparum K1, UniProt P13922, A16V/S108T). Nature of the experiment: Binding affinity towards mutant dihydrofolate reductase (A16V+S108T DHFR) of Plasmodium falciparum.
The test system of experiment [19] is Bifunctional dihydrofolate reductase-thymidylate synthase (Plasmodium falciparum K1), P13922 [UNDEFINED MUTATION]. Put plainly: Ratio of binding affinity for mutant (A16V+S108T) to that of wild type dihydrofolate reductase. The gist of the method: as §1
Experiment [20] deals with Vero. Nature of the experiment: In vitro cytotoxicity against Plasmodium falciparum infected vero cell line. The format is functional, cell-based. As to conditions: Chlorocebus sabaeus. The gist of the method: as §2

Chain of Bifunctional dihydrofolate reductase-thymidylate synthase (Plasmodium falciparum K1) (P13922 whole entry, looked up): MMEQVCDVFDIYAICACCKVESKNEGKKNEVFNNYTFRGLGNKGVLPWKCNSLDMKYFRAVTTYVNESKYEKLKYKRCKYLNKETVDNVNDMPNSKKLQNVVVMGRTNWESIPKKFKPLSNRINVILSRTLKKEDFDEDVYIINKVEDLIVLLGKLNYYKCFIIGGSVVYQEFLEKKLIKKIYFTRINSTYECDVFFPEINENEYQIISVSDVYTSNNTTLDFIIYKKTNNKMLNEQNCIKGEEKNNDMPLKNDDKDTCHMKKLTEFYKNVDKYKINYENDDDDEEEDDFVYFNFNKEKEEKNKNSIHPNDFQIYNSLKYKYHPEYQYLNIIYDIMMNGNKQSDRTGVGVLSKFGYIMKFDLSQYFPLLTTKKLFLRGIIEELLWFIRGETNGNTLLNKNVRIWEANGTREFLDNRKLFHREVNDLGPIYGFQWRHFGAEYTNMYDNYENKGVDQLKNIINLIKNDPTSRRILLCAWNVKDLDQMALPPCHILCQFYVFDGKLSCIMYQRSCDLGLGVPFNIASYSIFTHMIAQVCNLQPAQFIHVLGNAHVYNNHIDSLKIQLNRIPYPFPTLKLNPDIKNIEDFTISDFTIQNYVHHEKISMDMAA
Chain of Bifunctional dihydrofolate reductase-thymidylate synthase (Plasmodium falciparum K1, UniProt P13922, C59R/I164L/S108N) (P13922 whole entry, looked up, stated change not applied): as the sequence (P13922 whole entry, looked up) above
Chain of Bifunctional dihydrofolate reductase-thymidylate synthase (Plasmodium falciparum K1, UniProt P13922, A16V/S108T) (P13922 whole entry, looked up, stated change not applied): as the sequence (P13922 whole entry, looked up) above
Chain of Bifunctional dihydrofolate reductase-thymidylate synthase (Plasmodium falciparum K1, UniProt P13922, C59R/I164L/N51I/S108N) (P13922 whole entry, looked up, stated change not applied): as the sequence (P13922 whole entry, looked up) above
Chain of Bifunctional dihydrofolate reductase-thymidylate synthase (Plasmodium falciparum K1), P13922 [UNDEFINED MUTATION] (P13922 whole entry, looked up, stated change not applied): as the sequence (P13922 whole entry, looked up) above
Chain of Bifunctional dihydrofolate reductase-thymidylate synthase (Plasmodium falciparum K1, UniProt P13922) (P13922 whole entry): as the sequence (P13922 whole entry, looked up) above
Chain of Bifunctional dihydrofolate reductase-thymidylate synthase (Plasmodium falciparum K1, UniProt P13922, C59R/N51I/S108N) (P13922 whole entry, looked up, stated change not applied): as the sequence (P13922 whole entry, looked up) above

Usually Ki stands for a measure of affinity in units of concentration, obtained from inhibition or displacement. A lower Ki goes with a stronger hold on the target. For `CCc1nc(N)nc(N)c1-c1ccc2c(c1)OCO2`, the Ki in [1] was 121 nM; in experiment [5], 8.3 nM; in experiment [6], 269 nM; in experiment [7], 1.1 nM. Also, the figures for the Ratio in experiment [2], in [3] and in experiment [4] were 244, 7.5 and 110, respectively.

For `COC(=O)CCCc1nc(N)nc(N)c1-c1cccc(Cl)c1`, the Ki in [1] was determined as 1.8 nM; in experiment [5] it was 0.77 nM; in experiment [6], 2.7 nM; in experiment [7], 0.5 nM. Besides, the Ratio was 5.4 in experiment [2], 1.5 in experiment [3] and 3.6 in experiment [4].

With `CCCCCCc1nc(N)nc(N)c1-c1ccccc1`, the Safety ratio in the experiment with Vero [8] is 917; in the experiment on KB [9] it was 17.7; in the experiment with Vero [10], 18.3; with BC [11], 4467; with Vero [12] it was 8.6; with KB [13], 37.7. In addition, the values for the Safety ratio in the experiment on KB [14] and in the experiment on BC [15] were 1883 and 89.3, respectively. The Ki was found to be 0.7 nM in experiment [1], 0.4 nM in experiment [5], 1.4 nM in [6] and 0.3 nM in [7].

As to `Nc1nc(N)c(-c2ccc(Cl)cc2)c(CCCc2ccccc2)n1`, the Ki in experiment [1] was 63 nM; in [5], 15.1 nM; in experiment [6], 170 nM; in [7], 0.7 nM. Further, the figures for the Ratio in experiment [2], in experiment [3] and in experiment [4] were 243, 21.6 and 90, respectively.

Usually IC50 stands for the concentration at which inhibition is half-maximal. A lower IC50 goes with higher potency. Regarding `COc1ccc(CCCc2nc(N)nc(N)c2-c2cccc(Cl)c2)cc1`, the Safety ratio with Vero [8] was determined as 7.3; in the experiment on KB [9] it was 3.2; with Vero [10], 1.1; with BC [11], 7.3; with Vero [12], 0.6; in the experiment with KB [13], 5.6. For the same molecule, the figures for the Safety ratio in the experiment with KB [14] and in the experiment on BC [15] were 36.6 and 1.1, respectively. The Ki in [1] amounted to 2.9 nM; in experiment [5], 1.3 nM; in [6], 2 nM; in experiment [7], 2.2 nM. Moreover, the figures for the Ratio in experiment [2], in experiment [3] and in experiment [4] were 0.9, 0.6 and 1.3, respectively. In addition, in the experiment with BC [16], the IC50 was determined as 3000 nM.

Regarding `Cc1nc(N)nc(N)c1-c1cccc(Cl)c1`, the Ki in [1] amounted to 9.8 nM; in experiment [5], 6.5 nM; in experiment [6], 14 nM; in experiment [7] it was 1.9 nM. For the same molecule, the Ratio in [2] worked out at 7.4; in experiment [3] it was 3.4; in [4], 5.2.

`CCc1nc(N)nc(N)c1-c1ccc(Cl)c(Cl)c1` [ETOPRINE]: the inhibitory constant (Ki) in experiment [1] was 41 nM; in experiment [5], 3.1 nM; in experiment [6], 53 nM; in experiment [7] it was 1 nM. For the same molecule, the values for the Ratio in experiment [2], in experiment [3] and in [4] were 53, 3.1 and 41, respectively.

As for `Nc1nc(N)c(-c2ccccc2)c(CCCc2ccccc2)n1`, the Safety ratio is given as above 238 in the experiment on Vero [8]; 17.4 in the experiment with KB [9]; above 18.5 in the experiment with Vero [10]; 1191 with BC [11]; above 5.8 with Vero [12]; 55.6 in the experiment on KB [13]. Further, the Safety ratio with KB [14] is reported as 714; in the experiment on BC [15], 92.6. Besides, the Ki in experiment [1] is 1.9 nM; in experiment [5], 1.1 nM; in experiment [6], 4.7 nM; in experiment [7] it was 0.5 nM. In addition, the Ratio in [2] turned out to be 9.4; in experiment [3] it was 2.2; in experiment [4], 3.8. In addition, the IC50 with BC [16] is 250000 nM; in the experiment on KB [17], 150000 nM.

Turning to `NC1=NC(c2cccc(Oc3cccc(C(F)(F)F)c3)c2)N(c2cccc(Cl)c2)C(N)=N1` (stereo not drawn), the Safety ratio with Vero [8] worked out at 9.4; in the experiment on KB [9], 1.9; in the experiment on Vero [10] it was 8.8; in the experiment on BC [11] it was 2; with Vero [12], 9.4; in the experiment with KB [13], 1.8. Moreover, the Safety ratio in the experiment with KB [14] and in the experiment with BC [15] was 1.9 each time. Moreover, the Ki was found to be 6.5 nM in experiment [18], 0.6 nM in experiment [1], 2 nM in experiment [5] and 4.8 nM in experiment [6]. Further, the Ratio stood at 1.8 in experiment [2], 0.7 in [3], 2.4 in experiment [19] and 0.2 in [4]. The IC50 in the experiment on BC [16] amounted to 6400 nM; in the experiment with Vero [20] it was 30000 nM; in the experiment with KB [17] it was 6000 nM.

As to `NC1=NC(c2ccc(Oc3ccccc3)cc2)N(c2cccc(Cl)c2)C(N)=N1` (stereo not drawn), the Safety ratio in the experiment with Vero [8] is above 76.9; with KB [9] it was 1.2; in the experiment with Vero [10] it was above 15.2; in the experiment on BC [11], 8.3; with Vero [12] it was above 15.2; in the experiment with KB [13] it was 1.2. Besides, the Safety ratio in the experiment on KB [14] is recorded as 6.2; in the experiment with BC [15], 1.6. Further, the Ki turned out to be 2.7 nM in experiment [18], 0.3 nM in [1], 0.9 nM in experiment [5] and 1.3 nM in experiment [6]. The Ratio in [2] is 1.9; in [3] it was 1.2; in [19] it was 3.9; in [4], 0.5. The IC50 with BC [16] was 5300 nM; in the experiment on Vero [20] it was above 50000 nM; in the experiment on KB [17] it was 4000 nM.

For the molecule `CC1N=C(N)N=C(N)N1c1ccc(Cl)cc1` (stereo not drawn), the Ki in [1] stood at 1580 nM; in experiment [5], 134 nM; in experiment [6], 2430 nM; in experiment [7] it was 4.1 nM. The Ratio in experiment [2] worked out at 592; in [3], 32.7; in [19] it was 31; in experiment [4], 386.

In the case of `Nc1nc(N)c(-c2cccc(Cl)c2)c(CCOCCCOc2ccccc2)n1`, the Safety ratio in the experiment with Vero [8] came to 42.9; with KB [9], 1.4; in the experiment with Vero [10], 5.2; in the experiment on BC [11] it was 14; in the experiment on Vero [12], 3.3; with KB [13], 2.2. Moreover, the values for the Safety ratio in the experiment on KB [14] and in the experiment on BC [15] were 18.3 and 1.7, respectively. The Ki in [1] stood at 1.3 nM; in experiment [5], 0.7 nM; in experiment [6], 1.7 nM; in experiment [7] it was 0.4 nM. Besides, the values for the Ratio in [2], in [3] and in [4] were 4.2, 1.7 and 3.2, respectively. Moreover, the IC50 with BC [16] was 4900 nM; with KB [17], 6400 nM.

For `COC(=O)CCCc1nc(N)nc(N)c1-c1ccc(Cl)cc1`, the Ki in [1] came to 145 nM; in experiment [5] it was 29.3 nM; in experiment [6], 360 nM; in experiment [7] it was 0.3 nM. Further, the Ratio in [2] is 1200; in experiment [3] it was 97.7; in [4], 483.

Turning to `CCc1nc(N)nc(N)c1-c1ccc(C)cc1`, the Ki in experiment [1] is 88 nM; in experiment [5], 6.9 nM; in experiment [6] it was 284 nM; in experiment [7], 0.4 nM. The Ratio was 710 in experiment [2], 17.2 in [3] and 220 in experiment [4].

For the molecule `CCCC1(C)N=C(N)N=C(N)N1c1cccc(Cl)c1` (stereo not drawn), the Safety ratio with Vero [8] was above 2778; in the experiment on KB [9], 1.1; in the experiment on Vero [10], above 1724; with BC [11], 356; in the experiment with Vero [12] it was 454; in the experiment with KB [13], 379. In addition, the Safety ratio with KB [14] is listed as 611; in the experiment on BC [15], 221. Also, the inhibitory constant (Ki) in [18] was 471 nM; in experiment [1], 33.1 nM; in experiment [5], 9.7 nM; in experiment [6], 39.4 nM. The Ratio in experiment [2] was determined as 8.53; in experiment [3] it was 2.1; in experiment [19], 102; in experiment [4] it was 7.2. Moreover, the IC50 in the experiment on BC [16] is 64000 nM; in the experiment on Vero [20], above 500000 nM; in the experiment on KB [17], 110000 nM.

`COC(=O)CCCc1nc(N)nc(N)c1-c1ccccc1`: the Ki amounted to 15 nM in experiment [1], 3.3 nM in experiment [5], 24 nM in [6] and 0.6 nM in experiment [7]. The Ratio stood at 40 in [2], 5.5 in experiment [3] and 25 in experiment [4].
